# Compound activity (PubChem BioAssay)
# Only some compounds are listed: those with a hit (about 2.3% of all), similar ones and a draw of the others.
# TCR CD3 inh = inhibitors of human TCR-CD3 interaction, primary screen, biochemical, fluorescence, TAMRA-labeled TCR probe | T-cell receptor (TCR) | inhibition, % at 9.4 µM | 360,000 tested, 0.37% active | AID 651800, 2012; in the data active = inhibition above about 19%;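 also: recombinant mutant TCR 2C K166C tagged with TAMRA read by polarization; 0% = receptor in buffer alone and 100% = receptor with positive control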
# SIAE inh = human SIAE inhibitors, primary screen, biochemical, fluorescence polarization, FP-Rh probe, 1536-well HTS. SIAE FP-Rh probe binding. inhibition, % at 9.66 µM. 370,000 tested, 0.69% active. AID 1053197, 2014;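 active = inhibition above a cutoff: mean of compounds within the control limits plus 3 SD of those, cut at about 17% in these data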;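 also: 0% = plate median of compound wells and 100% = probe without SIAE protein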
# mABHD4 FP = ABHD4 inhibitors, primary screen, biochemical, fluorescence polarization, mouse | (Lyso)-N-acylphosphatidylethanolamine lipase (Mus musculus), Q8VD66 | inhibition, % at 8.92 µM | 370,000 tested, 0.54% active | purified mABHD4, FP-Rh probe fluorescence polarization;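 active = inhibition exceeding the mean over every tested compound plus 3 SD, cut at about 30% in these data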;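 also: 0% = plate median of compound wells and 100% = S159A mutant with DMSO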
# Target sequence (Q8VD66 whole entry, looked up): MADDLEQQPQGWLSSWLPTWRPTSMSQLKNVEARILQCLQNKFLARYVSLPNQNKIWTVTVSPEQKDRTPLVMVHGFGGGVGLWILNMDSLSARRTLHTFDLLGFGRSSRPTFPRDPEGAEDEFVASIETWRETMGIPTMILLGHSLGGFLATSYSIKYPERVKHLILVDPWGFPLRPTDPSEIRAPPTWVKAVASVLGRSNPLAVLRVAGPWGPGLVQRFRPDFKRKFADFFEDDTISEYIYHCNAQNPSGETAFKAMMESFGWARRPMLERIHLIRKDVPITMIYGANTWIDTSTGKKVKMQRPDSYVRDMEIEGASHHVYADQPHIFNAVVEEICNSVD
#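 Test system: mABHD4 protein | Buffer or medium: HEPES pH 7.0 buffer, 150 mM NaCl, 0.01% Pluronic F-127 | Probe or stimulus: FP-Rh fluorescent activity-based probe, added after compound pre-incubation | Timing: Pre-incubation 45 min, probe exposure 60 min, at 25 °C | Technique: Fluorescence polarization, excitation 525 nm, emission 598 nm, BODIPY TMR filters | Repeats: Single well per compound (singlicate)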
# pPAFAH inh = pPAFAH enzyme inhibitors, primary screen, biochemical, fluorescence polarization, human | Platelet-activating factor acetylhydrolase (Homo sapiens), Q13093 | recombinant pPAFAH, FP-rhodamine probe fluorescence polarization | inhibition, % at 3.39 µM | 330,000 tested, 1.5% active;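 active = inhibition above the mean inhibition across the screen plus 3 SD, cut at about 25% in these data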;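 also: inhibitors block binding of the rhodamine activity-based probe so polarization drops; 0% = enzyme with DMSO and 100% = wells lacking pPAFAH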
# HTRA1 inhibitor = HTRA1 serine protease inhibitors, primary screen, biochemical, fluorescence polarization, HTS; Q92743; recombinant HTRA1, FP-rhodamine activity-based probe; 340,000 tested, 0.5% active; inhibition, % at 5.96 µM; in the data active = inhibition above about 36%;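 also: 0% = enzyme with DMSO and 100% = wells lacking enzyme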
# HTRA1 conf = HTRA1 protease inhibitors, retest, confirmation, biochemical, fluorescence polarization; 1,600 tested, 66% active; shares compounds with HTRA1 inhibitor; inhibition, % at 5.96 µM; AID 540248, 2011; recombinant HTRA1, FP-rhodamine activity-based probe;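 active = mean inhibition over three repeats above a set limit taken from the earlier primary screen, cut at about 37% in these data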;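 also: 0% = HTRA1 with DMSO and 100% = wells lacking HTRA1; inhibitors block probe binding so polarization drops and inhibition rises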
# * = called active by the depositor; . = not tested or not shown.
SMILES,TCR CD3 inh,SIAE inh,mABHD4 FP,pPAFAH inh,HTRA1 inhibitor,HTRA1 conf
O=C1/C(=C\c2ccc(O)cc2)SC(=S)N1c1cccnc1,-25,4,-7,-9,-10,.
Oc1c(Cl)cc(CN2CCOCC2)c2cccnc12,9,6,6,28*,41*,31
Nc1ccccc1N=Nc1ccccc1N,-5,8,9,13,42*,39*
Fc1c(F)c(F)c(N/N=C/c2c[nH]c3ccccc23)c(F)c1F,-6,13,15,2,43*,42*
CCC(=O)NC(c1cc(Cl)c2cccnc2c1O)C1CC1 (stereo not drawn),6,8,1,4,39*,51*
Oc1ccccc1-c1nc(N2CCCC2)c2ccccc2n1,8,2,1,2,5,.
O=C(CSc1nnc(CNc2ccc(Cl)cc2)o1)Nc1nc2c(s1)CCCC2,-2,5,26,22,38*,5
C=C/C(C)=C/C[C@H]1C(=C)CCC2[C@](C)(C(=O)O)CCC[C@@]21C (stereo partly drawn),.,.,.,-3,-8,.
CC(C)c1ccc(S(=O)(=O)N2CCN(CC(=O)c3ccc(O)c(O)c3)CC2)cc1,12,7,21,20,38*,35
COc1ccccc1N1C(=O)N(C(C)=O)C2C1Nc1ccccc1N2C (stereo not drawn),2,11,26,11,49*,8
O=C1C[C@@H](c2ccccc2)N=C2N(CC3CC3)C/C(=C/c3ccccc3)N12,.,2,4,.,.,.
CCN(CC)c1ccc(N=Cc2ccccc2[N+](=O)[O-])cc1,13,12,47*,33*,53*,146*
Cc1ccc(NC(=O)c2cc3ccccc3cc2O)cc1,8,-6,19,12,-2,.
Brc1ccc(C=Nc2ccc(Nc3ccccc3)cc2)s1,.,.,.,11,73*,94*
COc1cccc(CNc2nc3cc(-c4ccccc4CO)sc3c(=O)n2C)c1,0,-15,-28,.,.,.
COc1ccc(N=Nc2ccc(O)c3ncccc23)cc1,-1,8,14,31*,44*,63*
COCCN1CCCc2nc(-c3ccc(F)cc3)ccc21,6,-2,6,.,.,.
O=C(N/N=C/c1ccc([N+](=O)[O-])s1)c1cccc(Br)c1,4,-2,12,4,45*,46*
Cc1nn(-c2ccc(F)cc2)c2sc(C(=O)N3CCCCCC3)cc12,5,0,2,4,-4,.
CN1CCOc2c1cnn(CCO)c2=O,5,3,4,.,.,.
Cc1nn(-c2ccccc2)c2nc(N)c(C#N)c(-c3ccc(O)c(O)c3)c12,8,-11,1,31*,74*,76*
O=C(Oc1c(CN2CCOCC2)cc(Cl)c2cccnc12)c1ccccc1,0,3,7,3,37*,7
CCC(=O)NC(c1cc(Cl)c2cccnc2c1O)C(C)C (stereo not drawn),3,3,11,4,53*,58*
OCCN(CCO)c1ccc(C(c2ccccc2Cl)c2ccc(N(CCO)CCO)cc2Cl)c(Cl)c1,.,.,.,25*,44*,61*
c1ccc(CSc2nnc(-c3ccco3)n2Cc2ccco2)cc1,6,8,-1,10,-7,.
SMILES,TCR CD3 inh,SIAE inh,mABHD4 FP,pPAFAH inh,HTRA1 inhibitor,HTRA1 conf
CCOC(=O)N1CCC(=NNC(=O)c2cc3ccccc3cc2O)CC1,2,13,23,27*,43*,15
O=C1CCCC2=C1C(c1ccc(Cl)cc1)C1C(=O)c3ccccc3C1=N2 (stereo not drawn),5,-3,29,17,38*,31
CCC(=O)NC(c1cccs1)c1cc(Cl)c2cccnc2c1O (stereo not drawn),1,17,8,34*,54*,65*
COc1cc(OC)cc(C(=O)Oc2c(CN3CCOCC3)cc(Cl)c3cccnc23)c1,3,13,8,2,38*,3
CCC[n+]1c(C)sc2c3c(ccc21)CCCC3,.,.,.,3,46*,50*
CCOc1ccc2c(c1)-c1c(ssc1=S)C(C)(C)N2,.,.,.,10,46*,61*
O=[N+]([O-])c1ccccc1N/N=C\c1ccccc1Cl,-8,3,7,-1,2,.
COc1ccc(Cl)cc1S(=O)(=O)N1CCN(C(=O)CSc2nc3ccccc3nc2N2CCCC2)CC1,.,-5,-3,.,.,.
Cc1ccccc1C(=O)Nc1nnc(-c2ccc(F)cc2)o1,3,0,-7,5,4,.
O=C(NNc1nc2ccc(Cl)cc2s1)c1cc(-c2cccs2)nc2ccccc12,-4,-2,-6,15,42*,56*
Nc1ncnc(N)c1N=Nc1ccccc1,7,0,0,.,0,.
FC(F)(F)c1cccc(NC(=S)NCc2ccccn2)c1,4,3,0,4,2,.
OCCNc1c2ccccc2nc2c(F)c(F)c(F)c(F)c12,8,0,7,6,0,.
Cc1ccc(NC(=O)C2CCCN2S(=O)(=O)c2cccnc2)c(C)c1 (stereo not drawn),.,2,1,.,.,.
O=[N+]([O-])c1cc(F)c2cccnc2c1O,1,9,16,9,55*,48*
O=C1C=C(N2CCN(c3ccccn3)CC2)C(=O)c2c(O)ccc(O)c21,1,6,13,.,38*,49*
C[C@@H]1CCCCO[C@H](CN(C)Cc2ccc(Cl)c(Cl)c2)[C@H](C)CN([C@@H](C)CO)C(=O)c2cc(NC(=O)Nc3ccc(F)cc3)ccc2O1,1,-16,-1,.,-37,.
COC(=O)C1CN(Cc2ccccc2)CCS(=O)(=O)N1Cc1ccc(F)cc1 (stereo not drawn),.,3,3,.,.,.
O=C(OCCN1CCN(C2CN(Cc3cn(Cc4cccc(F)c4)nn3)S(=O)(=O)C2)CC1)c1cc2ccccc2o1 (stereo not drawn),.,7,4,.,.,.
Cn1c(N/N=C/c2c[nH]c3ccccc23)nc2ccccc21,2,11,22,13,46*,27
COc1cc(C)c2sc3ccccc3c(=O)c2c1NCCN(C)C,-6,2,24,.,36*,44*
CC(=O)c1ccc(NC(=O)CC2Nc3cccc4cccc(c34)NC2=O)cc1 (stereo not drawn),9,9,22,15,57*,10
CCc1cc(=O)oc2c(CN3CCCC3)c(O)c(Cl)cc12,1,5,-1,5,2,.
CN(CCc1ccccc1)C(C(=O)c1ccc2c(c1)OCO2)c1nnnn1-c1ccccc1NC(=O)OC(C)(C)C (stereo not drawn),-7,4,6,.,.,.
CCOC(=O)[C@]12CCC=C1N(Cc1cccc3ccccc13)C(=O)[C@H](CC(=O)NCCCCc1ccccc1)C2,5,0,-11,.,.,.
O=C(/C=C/c1ccc(Cl)cc1)N1CCN(c2ccc(Cl)cc2[N+](=O)[O-])CC1,6,-1,1,8,-7,.
